# Compounds with a hit are over-represented: about 3.1% of the library has one in this group of screens.
# T cruzi inh: inhibitors of intracellular T. cruzi growth, primary screen, luminescence, NIH3T3 host cells. T. cruzi beta-gal in NIH3T3, 90 h. inhibition, % (concentration not given with the values). hit rate 1.4% among 300,000. AID 1885, 2009;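 active means mean inhibition across valid replicates above about 55%, limit read from the data; inconclusive means mean below that limit but half or more replicates reach it; inactive means mean below it, under half of replicates reach it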;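 further: signal also drops with host cell toxicity which is not excluded here; higher percent means less beta-gal luminescence so fewer parasites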
#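 compound dosing = single 50 nL compound addition per well in DMSO | material = NIH/3T3 host cells with β-galactosidase reporter T. cruzi | input = 5,000 host fibroblasts per well | timing = ≥90 h infection period, 3 h prior cell attachment | read-out basis = percent inhibition of parasite-derived β-gal signal | detection = GalScreen β-gal luminescence, detergent lysis, 60 min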
# PolyA inhibitor: polyadenylation inhibitors in yeast reporter cells, primary screen, luminescence, S. cerevisiae; hit rate 0.02% among 300,000; S. cerevisiae SKY197-pL101 polyadenylation reporter, beta-gal luminescence; efflux-impaired pdr1/pdr3 knockout yeast; score 100 = 6 SD above DMSO; activity score, % at 12 µM;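 active means lowest replicate activity score at least 50, where 100 means six control SD above control mean; inconclusive means lowest score under 50 but half or more replicates reach 50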;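 further: yeast exposed to compound for 9 h at 30 °C; higher score means more reporter readthrough which indicates perturbed polyadenylation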
# HIF act: HIF pathway transcriptional activators, primary screen, cell-based, U2OS HRE-luciferase, luminescence; U2OS HRE-luciferase reporter; normalized: DMSO 0%, desferrioxamine 100%; activation, % at 7.5 µM (by protocol); hit rate 0.32% among 300,000; AID 1910, 2009;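 active means mean activation of at least 10% of the iron chelator positive control signal, with at least half of replicates also reaching 10%; inconclusive means mean and replicate majority disagree about reaching 10%; inactive means mean and most replicates under 10%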
# Calb FLC: C. albicans growth inhibition with fluconazole, primary screen, CaCi-2 strain, Alamar Blue fluorescence. C. albicans CaCi-2 + fluconazole, 48 h. growth inhibition, % (concentration not given with the values). hit rate 0.57% among 300,000;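 active means growth inhibition above about 58% in most replicates, limit read from the data, passing the limit was not always enough; inconclusive means exactly half the replicates above a set limit; inactive means most replicates below a set limit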;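 further: all wells also contain fluconazole at 8 µg/ml as a sub-toxic cotreatment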
# CSC inhib: cancer stem cell viability inhibitors, primary screen, luminescence; cancer stem cell-like cells viability; inhibition, % at 7.5 µM; hit rate 1.1% among 300,000; in the data active means inhibition above about 75%; inconclusive means no clear call, values can overlap the other calls; tested in HMLE shEcad cells
# Beta cell apopt: inhibitors of cytokine-induced beta cell apoptosis, primary screen, luminescence | protection from apoptosis, % (no concentration beside the values) | hit rate 0.8% among 300,000 | INS-1E cytokine-induced death, ATP luminescence, 48 h; percent of positive-control rescue, neutral wells zero | AID 435005, 2010;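 active means Every replicate reaches about 75%, or at least half do and their mean reaches it too, limit read from the data; inconclusive means At least half of replicates reach the limit but their mean does not; inactive means Under half of replicates reach the limit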;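 further: higher means more ATP so stronger rescue from cytokine killing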
# Hits are given with their value; - = inactive; ? = inconclusive; . = not tested or not shown.
SMILES,T cruzi inh,PolyA inhibitor,HIF act,Calb FLC,CSC inhib,Beta cell apopt
Cc1ccccc1Nc1c(-c2cccnc2)nc2ccccn12,-,-,-,-,-,-
Brc1cccc2sc(N3CCCC3)nc12,-,-,-,-,-,-
CCOc1ncccc1C(=O)N(C)CC(=O)Nc1ccccc1SC,-,-,-,-,-,-
COc1ccc2c(c1)sc(=N)n2C,72.0,-,-,-,-,-
COc1ccc(-n2c(SCC(=O)NCC3CCCO3)nc3c(c2=O)SC(C)C3)cc1 (stereo not drawn),-,-,-,-,-,-
Cc1onc(-c2ccccc2)c1NC(=O)N(Cc1ccccc1)C(C)C,-,-,55,-,-,-
CCC(=O)/C=C1/Sc2ccccc2N1CC,-,-,-,-,-,-
CCN1CCN(c2nc3c(C)cccn3c(=O)c2/C=C(\C#N)C(=O)NCCCOC)CC1,-,-,-,-,-,-
Cc1ccc(OCCCCNC2CCCC(C)C2C)c(C)c1 (stereo not drawn),56.8,-,-,-,-,-
O=C(NCCN1C(=O)S/C(=C\c2ccccc2)C1=O)C1CCN(S(=O)(=O)c2cccs2)CC1,-,-,-,-,-,-
CN1CCN(c2ccccc2NC(=O)c2ccc(-c3ccc(Cl)cc3Cl)o2)CC1,55.3,-,-,-,101.3,-
CCC(=O)N1CCN(c2ccc(NC(=O)c3ccc([N+](=O)[O-])o3)cc2)CC1,72,-,-,?,.,.
N#CCC(=O)Nc1ccc(C(=O)N2CCN(c3ccccn3)CC2)cc1,-,-,-,-,-,.
CCOc1ccc(CN2CCN(Cc3cccn3-c3ncccn3)CC2CCO)cc1 (stereo not drawn),-,-,-,-,-,-
CCC(C)c1ccc2oc(-c3ccc(NC(=O)Cn4cnc5c(=O)n(C)c(=O)n(C)c54)cc3)nc2c1 (stereo not drawn),-,-,10.4,-,-,-
CCCC(=O)NC(c1ccccc1Cl)c1c(O)ccc2ccccc12 (stereo not drawn),-,-,-,-,-,-
Cc1ccc(Nc2nc(N)c([N+](=O)[O-])c(N3CCOCC3)n2)cc1C,-,-,-,?,-,-
CNC(=S)N(CCc1c(C)[nH]c2ccc(Cl)cc12)Cc1cccs1,60,-,-,-,-,-
N#Cc1cccc(NC(=O)CCc2ccc(S(=O)(=O)N3CCOCC3)cc2)c1,.,.,.,.,-,-
COCCNC(=S)N(CCc1c(C)[nH]c2ccc(F)cc12)Cc1cccs1,-,-,-,-,-,-
CC1(C)CCC[C@@]2(C)CC=C(C(=O)O)[C@@H]3C[C@]312,-,-,-,-,-,-
COc1ccccc1C(=O)Nc1nc(-c2ccc(S(=O)(=O)N3CCOCC3)cc2)cs1,-,-,-,-,-,85.1
Nc1nccc(-c2cc(-c3ccc(Cl)cc3Cl)no2)n1,-,-,-,-,-,-
Cc1cc(NC(=O)CN2C(=O)NC(c3ccccc3)(c3ccc(C)c(C)c3)C2=O)no1 (stereo not drawn),.,.,.,.,.,-
Cc1ccn2c(NCc3ccccc3)c(-c3cccc(SC4CCCCC4)c3)nc2c1,.,.,.,.,98.8,-
CCN1CCN(Cc2ccc(NC(=O)c3cc(NC(=O)C(=O)c4c[nH]c5ccccc45)cc(OC)c3)cc2C(F)(F)F)CC1,?,-,-,-,-,98
Cc1ccc(NCc2ccccc2)cc1,58,-,-,-,-,-
CCC(=O)N1CCN(c2nc3ccccc3s2)CC1,-,-,-,-,-,.
COc1ccccc1-c1cc(C(=O)NC2CCN(C)CC2)c2ccc(Cl)c(C)c2n1,59,-,-,-,108,112
OCCC1CN(Cc2ccc3nonc3c2)CCN1Cc1ccsc1 (stereo not drawn),70.4,-,-,-,-,-

# High-throughput results (PubChem)
